pIC50: −log10 of the molar value. Active and inactive are the calls of the source. The calls are words filed in the database; no cut-off is given here.
Columns and labels:
[1] = system: HEK-293T; assay: Cytotoxicity against HEK293T cells assessed as cell growth inhibition measured after 48 hrs by MTT assay; type: functional, cell-based; details: Homo sapiens
Method in brief: (§1)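 MTT cell viability read-out; IC50 obtained by non-linear regression of concentration–response data; values are mean ± SD of three independent experiments.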

[2] = Metabolic stability in simulated intestinal fluid at 37 degreeC at 1 mg/ml measured upto 1 hr by HPLC analysis; type: ADME; details: simulated gi fluid
Method in brief: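 Compound at 1 mg mL−1 was incubated in simulated intestinal fluid at 37 °C for up to 1 h. Remaining percentage was measured by HPLC on a C18 column (5 µm, 4.6 × 250 mm), eluting with 95% MeOH/5% H2O.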

[3] = Thermal stability of compound in boiling toluene at 120 degreeC at 1 mg/ml measured for approximately 12 hrs by HPLC analysis; type: physicochemical
Method in brief: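 Compound at 1 mg mL−1 was heated in distilled boiling toluene at 120 °C for 0–24 h. Remaining percentage was measured by HPLC on a C18 column (5 µm, 4.6 × 250 mm) with MeOH/H2O gradients: 70→100% or 45→100% MeOH over 2–15 min, held at 100% to 20 min, then re-equilibrated.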

[4] = system: SK-BR-3; assay: Induction of apoptosis in human SK-BR-3 cells assessed as increase in cleaved pro-caspase-8 level at 10 to 20 uM incubated for 48 hrs by Western blot analysis; type: functional, cell-based; details: dose 10-20 µM
Method in brief: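 Cells exposed 48 h (DMSO vehicle control); trypsinized, lysed in RIPA with phosphatase/protease inhibitors; 20 μg protein on SDS-PAGE, blotted, blocked 5% milk 1 h; primary antibodies 1:1000 overnight at 4 °C, GAPDH 1:10000 as loading control; HRP secondary 1:1000–1:5000; ECL detection.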

[5] = system: SK-BR-3; assay: Induction of apoptosis in human SK-BR-3 cells assessed as necrotic cells at 20 uM incubated for 36 hrs by Annexin V/PI staining based flow cytometry (reference value: 1.89 %); type: functional
[6] = system: SK-BR-3; assay: Induction of apoptosis in human SK-BR-3 cells assessed as necrotic cells at 10 uM incubated for 36 hrs by Annexin V/PI staining based flow cytometry (reference value: 1.89 %); type: functional
[7] = system: SK-BR-3; assay: Induction of apoptosis in human SK-BR-3 cells assessed as late apoptotic cells at 10 uM incubated for 36 hrs by Annexin V/PI staining based flow cytometry (reference value: 4.95 %); type: functional
[8] = system: SK-BR-3; assay: Induction of apoptosis in human SK-BR-3 cells assessed as viable cells at 10 uM incubated for 36 hrs by Annexin V/PI staining based flow cytometry (reference value: 90.4 %); type: functional; details: read-out: Activity
[9] = system: SK-BR-3; assay: Induction of apoptosis in human SK-BR-3 cells assessed as late apoptotic cells at 5 uM incubated for 36 hrs by Annexin V/PI staining based flow cytometry (reference value: 4.95 %); type: functional
[10] = system: SK-BR-3; assay: Induction of apoptosis in human SK-BR-3 cells assessed as early apoptotic cells at 5 uM incubated for 36 hrs by Annexin V/PI staining based flow cytometry (reference value: 2.73 %); type: functional
[11] = system: MCF7; assay: Induction of apoptosis in human MCF7 cells assessed as necrotic cells at 20 uM incubated for 36 hrs by Annexin V/PI staining based flow cytometry (reference value: 2.30 %); type: functional
[12] = system: MCF7; assay: Induction of apoptosis in human MCF7 cells assessed as early apoptotic cells at 20 uM incubated for 36 hrs by Annexin V/PI staining based flow cytometry (reference value: 1.13 %); type: functional
[13] = system: MCF7; assay: Induction of apoptosis in human MCF7 cells assessed as necrotic cells at 5 uM incubated for 36 hrs by Annexin V/PI staining based flow cytometry (reference value: 2.30 %); type: functional
[14] = system: MCF7; assay: Induction of apoptosis in human MCF7 cells assessed as viable cells at 5 uM incubated for 36 hrs by Annexin V/PI staining based flow cytometry (reference value: 90.5 %); type: functional; details: read-out: Activity
[15] = system: SK-BR-3; assay: Induction of cell cycle arrest in human SK-BR-3 cells assessed as accumulation of cells at G1 phase at 5 to 10 uM incubated for 36 hrs by PI staining based flow cytometry; type: functional; details: dose 5-10 µM
Method in brief: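 Following 36 h treatment (0, 5, 10 μM), trypsinized cells fixed overnight in 70% ethanol, treated with RNase (0.2 mg/mL) and PI (0.1 mg/mL) for 20 min, then analysed by flow cytometry for cell-cycle distribution; n = 3 versus control.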

[16] = system: MDA-MB-231; assay: Antiproliferative activity against human MDA-MB-231 cells assessed as inhibition of cell viability measured after 48 hrs by MTT assay; type: functional, cell-based; details: MDA-MB-231, 48 h; method in brief: as §1
[17] = system: SK-BR-3; assay: Antiproliferative activity against human SK-BR-3 cells assessed as inhibition of cell viability measured after 48 hrs by MTT assay; type: functional, cell-based; details: SK-BR-3, 48 h; method in brief: as §1
[18] = system: BT-474; assay: Antiproliferative activity against human BT-474 cells assessed as inhibition of cell viability measured after 48 hrs by MTT assay; type: functional, cell-based; details: BT-474, 48 h; method in brief: as §1
[19] = target: T1, Heat shock protein HSP90 (Homo sapiens, UniProt P07900+P08238); assay: Inhibition of HSP90 in human MCF7 cells assessed as decrease in phosphorylated AKT level at 5 to 20 uM incubated for 48 hrs by Western blot analysis; type: cell-based; details: dose 5-20 µM
Method in brief: (§2)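 MCF-7 or SKBr3 cells were exposed for 48 h, then trypsinised, PBS-washed and lysed in RIPA buffer with phosphatase and protease inhibitors. Cleared lysate (14 000 rpm, 4 °C, 15 min) was BCA-quantified, and 20 µg protein was run on SDS-PAGE and blotted. Blots were blocked in 5% milk, incubated with primary antibodies (1:1000) overnight at 4 °C, then HRP secondary, and developed by ECL. GAPDH (1:10000) was the loading control.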

[20] = target: T1, Heat shock protein HSP90; assay: Inhibition of HSP90 in human MCF7 cells assessed as decrease in CDK4 level at 5 to 20 uM incubated for 48 hrs by Western blot analysis; type: cell-based; details: dose 5-20 µM; method in brief: as §2
[21] = target: T1, Heat shock protein HSP90; assay: Inhibition of HSP90 in human SK-BR-3 cells assessed as decrease in HER2 level at 5 to 20 uM incubated for 48 hrs by Western blot analysis; type: cell-based; details: dose 5-20 µM; method in brief: as §2
[22] = target: T1, Heat shock protein HSP90; assay: Inhibition of HSP90 in human SK-BR-3 cells assessed as decrease in phosphorylated AKT level at 5 to 20 uM incubated for 48 hrs by Western blot analysis; type: cell-based; details: dose 5-20 µM; method in brief: as §2
[23] = target: T1, Heat shock protein HSP90; assay: Inhibition of HSP90 in human SK-BR-3 cells assessed as decrease in AKT level at 5 to 20 uM incubated for 48 hrs by Western blot analysis; type: cell-based; details: dose 5-20 µM; method in brief: as §2
[24] = target: T1, Heat shock protein HSP90; assay: Inhibition of HSP90 (unknown origin) at C-terminal by AlphaScreen assay; type: protein assay
Method in brief: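 Modified AlphaScreen system measuring disruption of Cyp40 binding to recombinant HSP90 C-terminal domain; IC50 from two independent experiments.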

[25] = system: SK-BR-3; assay: Effect on HSF-1 level in human SK-BR-3 cells assessed as nuclear accumulation at 10 uM incubated for 36 hrs by DAPI staining based immunofluorescence analysis; type: functional, cell-based
Method in brief: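 Cells treated 36 h with DMSO vehicle control, then fixed with 4% paraformaldehyde 15 min, permeabilized with 0.2% Triton X-100 5 min, blocked with 3% BSA 15 min; primary antibody then fluorescent secondary antibody, each 1 h at room temperature; HSP70 green, HSF-1 red, nuclei DAPI; imaged by fluorescence microscopy.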

Stability [2]: Stable | Stability [3]: Stable | pIC50 [16]: 4.93 | pIC50 [17]: 4.92 | pIC50 [18]: 5.04 | inhibition [19]: Active | inhibition [20]: Active | inhibition [21]: Active | inhibition [22]: Active | inhibition [23]: Active | IC50 [24]: 53.94 µM
Structure (SMILES): CN1CCN(/C=C/C(=O)/C=C/c2cccc(O[Si](C)(C)C(C)(C)C)c2)CC1
pIC50 [1]: 4.49 | Activity [4]: Active | Activity [5]: 3.13% | Activity [6]: 1.7% | Activity [7]: 8.42% | viability at 10 µM [8]: 86.9% | Activity [9]: 5.82% | Activity [10]: 2.76% | Activity [11]: 16.2% | Activity [12]: 3.58% | Activity [13]: 8.45% | viability at 5 µM [14]: 80% | Activity [15]: Active | Activity [25]: inactive
